The test system of data set [1] is Plasmodium berghei. Nature of the data set: Antimalarial activity against Plasmodium berghei infected in Swiss Webster mouse assessed as mouse survival rate at 11 mg/kg administered once daily via oral gavage for 4 consecutive days beginning 1 hr after infection measured on day 12 post infection relative to control. The data set is classed as functional. The gist of the method: (§1)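 Mice given an intraperitoneal injection of P. berghei-infected erythrocytes taken from a previously infected animal. Oral dosing once daily for 4 consecutive days, starting 1 h after infection. Vehicle: polyethylene glycol 300/propylene glycol/water (weight ratio 55/25/20). Percent survival recorded daily from day 4 to day 20. Chloroquine 30 mg/kg and vehicle-only groups served as controls.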

In data set [2] the test system is Plasmodium berghei. The experiment in a line: Antimalarial activity against Plasmodium berghei infected in Swiss Webster mouse assessed as mouse survival rate at 1 mg/kg administered once daily via oral gavage for 4 consecutive days beginning 1 hr after infection measured on day 6 post infection relative to control. The data set is classed as functional. The gist of the method:
as §1

The subject of data set [3] is Plasmodium berghei. The experiment in a line: Antimalarial activity against Plasmodium berghei infected in Swiss Webster mouse assessed as mouse survival rate at 1 mg/kg administered once daily via oral gavage for 4 consecutive days beginning 1 hr after infection measured on day 4 post infection relative to control. The class given is functional. The gist of the method: as §1

A short description of data set [4]: Volume of distribution at steady state in Sprague-Dawley rat at 5 mg/kg, iv by HPLC/MS analysis. The class given is ADME, organism-based. As to conditions: in vivo, read-out: Vdss.
Data set [5] has as its system Plasmodium falciparum. Nature of the data set: Antimalarial activity against Plasmodium falciparum FCB infected in human erythrocytes assessed as reduction in [3H]-hypoxanthine incorporation preincubated for 24 hrs followed by [3H]-hypoxanthine addition measured after 24 hrs by scintillation counting method. The data set is classed as functional, cell-based.
Data set [6] has as its system Lymphocyte. Nature of the data set: Genotoxicity in human lymphocytes assessed as replication index at 160 ug/mL after 3 hrs in presence of rat liver S9 fraction by micronucleus assay relative to control. The class given is toxicity, cell-based. To be noted: s9, 3 h. The procedure, abridged: (§2)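 Human lymphocytes exposed for 3 h with or without rat liver S9, or 28 h without S9, with 1% DMSO as vehicle control. Replication index = (binucleated + 2 × multinucleated cells)/total cells. Cytotoxicity (%) = 100 − (RI treated/RI vehicle) × 100.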

Data set [7] has as its system Escherichia coli. The experiment in a line: Genotoxicity in Escherichia coli WP2uvrA assessed as number of revertants per plate at 5 ug/plate in absence of rat liver S9 fraction by Ames test (reference value: 45 +/- 9). The data set is classed as toxicity. (In general: The Ames test detects mutagens through reverse mutation in bacteria.)
In the next data set the test system is Rattus norvegicus. Nature of the data set: Genotoxicity in rat assessed as change in polychromatic erythrocytes in bone marrow at 2000 mg/kg administered via oral gavage measured after 48 hrs post dose by micronucleus assay relative to control. To be noted: in vivo. The data set is classed as toxicity, organism-based.
Data set [8] relates to Lymphocyte. The experiment in a line: Genotoxicity in human lymphocytes assessed as replication index at 355.15 ug/mL after 3 hrs in absence of rat liver S9 fraction by micronucleus assay relative to control. The class given is toxicity, cell-based. The procedure, abridged:
as §2

The subject of data set [9] is Salmonella typhimurium. The experiment in a line: Genotoxicity in Salmonella typhimurium TA1535 assessed as number of revertants per plate at 5 ug/plate in absence of rat liver S9 fraction by Ames test (reference value: 10 +/- 3). The data set is classed as toxicity. To be noted: salmonella enterica subsp. enterica serovar typhimurium.
Data set [10] concerns Plasmodium falciparum. The experiment in a line: Antimalarial activity against Plasmodium falciparum T9/94 infected in human erythrocytes assessed as reduction in [3H]-hypoxanthine incorporation preincubated for 24 hrs followed by [3H]-hypoxanthine addition measured after 24 hrs by scintillation counting method. The data set is classed as functional, cell-based.
Data set [11] relates to Salmonella typhimurium. The experiment in a line: Genotoxicity in Salmonella typhimurium TA98 assessed as number of revertants per plate at 5000 ug/plate in absence of rat liver S9 fraction by Ames test (reference value: 14 +/- 6). To be noted: salmonella enterica subsp. enterica serovar typhimurium. The class given is toxicity.
Data set [12] can be described thus: AUC (0 to infinity) in Beagle dog at 5 mg/kg, iv by HPLC/MS analysis. Set-up: dose 5 mg/kg, time infinity, route intravenous. To be noted: in vivo. The data set is classed as ADME, organism-based, Canis lupus familiaris.
Data set [13] has as its system Salmonella typhimurium. Nature of the data set: Genotoxicity in Salmonella typhimurium TA1537 assessed as number of revertants per plate at 5000 ug/plate in absence of rat liver S9 fraction by Ames test (reference value: 19 +/- 9). As to conditions: salmonella enterica subsp. enterica serovar typhimurium. The data set is classed as toxicity.
A short description of data set [14]: AUC (0 to infinity) in Sprague-Dawley rat at 5 mg/kg, iv by HPLC/MS analysis. The data set is classed as ADME, organism-based. As to conditions: in vivo. More on the design: dose 5 mg/kg, route intravenous, time infinity.
The test system of data set [15] is Escherichia coli. Nature of the data set: Genotoxicity in Escherichia coli WP2uvrA assessed as number of revertants per plate at 50 ug/plate in absence of rat liver S9 fraction by Ames test (reference value: 45 +/- 9). The data set is classed as toxicity.
Data set [16] concerns Salmonella typhimurium. Nature of the data set: Genotoxicity in Salmonella typhimurium TA98 assessed as number of revertants per plate at 5000 ug/plate in presence of rat liver S9 fraction by Ames test (reference value: 19 +/- 8). The data set is classed as toxicity. As to conditions: salmonella enterica subsp. enterica serovar typhimurium.
A short description of data set [17]: Terminal half life in Beagle dog at 5 mg/kg, po via gavage by HPLC/MS analysis. As to conditions: in vivo, read-out: beta t1/2 (converted). The class given is ADME, organism-based, Canis lupus familiaris. The gist of the method: (§3)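 Female CD-1 mice, male SD rats or beagle dogs given 5 mg/kg by iv injection or oral gavage. Formulation was PEG300/propylene glycol/water 55/25/20, pH 6. Blood samples analysed by HPLC–MS/MS; parameters include AUC0-inf extrapolated to infinity and terminal half-life.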

For data set [18], the system named is Lymphocyte. The experiment in a line: Genotoxicity in human lymphocytes assessed as increase in frequency of micronucleated cells at 40 ug/mL after 28 hrs in absence of rat liver S9 fraction by micronucleus assay (reference value: 0.74%). The class given is toxicity, cell-based.
For data set [19], the system named is Plasmodium falciparum. Nature of the data set: Antimalarial activity against Plasmodium falciparum TM90C2A infected in human erythrocytes assessed as reduction in [3H]-hypoxanthine incorporation preincubated for 24 hrs followed by [3H]-hypoxanthine addition measured after 24 hrs by scintillation counting method. The class given is functional, cell-based.
Data set [20] can be described thus: Cmax in Sprague-Dawley rat plasma at 5 mg/kg, po via gavage by HPLC/MS analysis. The class given is ADME, organism-based. Set-up: dose 5 mg/kg, route oral. The gist of the method: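 Female CD-1 mice, male SD rats and beagle dogs received 5 mg/kg either iv or by oral gavage. Vehicle was PEG 300/propylene glycol/water (55/25/20, pH 6). Blood was sampled and drug measured by HPLC-MS/MS.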

Data set [21] can be described thus: Oral bioavailability in Sprague-Dawley rat at 5 mg/kg by HPLC/MS analysis. The class given is ADME, organism-based. To be noted: in vivo. The gist of the method:
as §3

For data set [22], the system named is Lymphocyte. Nature of the data set: Genotoxicity in human lymphocytes assessed as increase in frequency of micronucleated cells at 355.15 ug/mL after 3 hrs in absence of rat liver S9 fraction by micronucleus assay (reference value: 0.99%). The class given is toxicity, cell-based.
Data set [23] concerns Plasmodium falciparum. The experiment in a line: Antimalarial activity against Plasmodium falciparum TM90C2B infected in human erythrocytes assessed as reduction in [3H]-hypoxanthine incorporation preincubated for 24 hrs followed by [3H]-hypoxanthine addition measured after 24 hrs by scintillation counting method. The data set is classed as functional, cell-based.
Data set [24] has as its system Salmonella typhimurium. Nature of the data set: Genotoxicity in Salmonella typhimurium TA100 assessed as number of revertants per plate at 150 ug/plate in presence of rat liver S9 fraction by Ames test (reference value: 141 +/- 1). The class given is toxicity. As to conditions: salmonella enterica subsp. enterica serovar typhimurium.
Data set [25] deals with Salmonella typhimurium. The experiment in a line: Genotoxicity in Salmonella typhimurium TA1535 assessed as number of revertants per plate at 1.5 ug/plate in absence of rat liver S9 fraction by Ames test (reference value: 10 +/- 3). The class given is toxicity. As to conditions: salmonella enterica subsp. enterica serovar typhimurium.
Data set [26] relates to Lymphocyte. Nature of the data set: Genotoxicity in human lymphocytes assessed as replication index at 355.15 ug/mL after 3 hrs in presence of rat liver S9 fraction by micronucleus assay relative to control. The class given is toxicity, cell-based. To be noted: s9, 3 h. The procedure, abridged: as §2
Data set [27] relates to Salmonella typhimurium. Nature of the data set: Genotoxicity in Salmonella typhimurium TA100 assessed as number of revertants per plate at 500 ug/plate in presence of rat liver S9 fraction by Ames test (reference value: 141 +/- 1). The data set is classed as toxicity. As to conditions: salmonella enterica subsp. enterica serovar typhimurium.

For `Cc1c(Oc2cnc(C(=O)N3CC(O)(C(C)C)C3)cn2)ccc2c1B(O)OC2`, in the data set on Plasmodium berghei [1], the survival at 11 mg/kg is 20%.
Turning to `Cc1c(Oc2cnc(C(=O)NC(C)CO)cn2)ccc2c1B(O)OC2` (stereo not drawn), the survival at 1 mg/kg was 20% in the data set with Plasmodium berghei [2] and 100% in the data set on Plasmodium berghei [3].
By IC50 is commonly meant the concentration that gives 50% inhibition. A word on the AUC(0-inf): it is total exposure, with the tail of the curve extrapolated. For orientation: Cmax means the highest concentration seen after dosing. The term bioavailability denotes the share of a dose that reaches the circulation, judged against a reference dose that is usually intravenous. On to `Cc1c(Oc2cnc(C(=O)N3CC(C)(O)C3)cn2)ccc2c1B(O)OC2`, for which the Vd in [4] is 0.831 L/kg. Moreover, the IC50 is 66 nM in the data set on Plasmodium falciparum [5], 54 nM in the data set on Plasmodium falciparum [10], 64 nM in the data set with Plasmodium falciparum [19] and 60 nM in the data set with Plasmodium falciparum [23]. Also, the Activity in the data set on Lymphocyte [6] was 8%; in the data set on Escherichia coli [7], 35; with Rattus norvegicus, -12%; in the data set with Lymphocyte [8] it was 7%; in the data set with Salmonella typhimurium [9], 8; in the data set on Salmonella typhimurium [11] it was 9. For the same compound, the Activity is recorded as 10 in the data set on Salmonella typhimurium [13]; 35 in the data set on Escherichia coli [15]; 18 in the data set on Salmonella typhimurium [16]; 1.18% with Lymphocyte [18]; 0.85% with Lymphocyte [22]; 154 with Salmonella typhimurium [24]. In addition, the Activity with Salmonella typhimurium [25] is listed as 12; in the data set on Lymphocyte [26], 7%; in the data set on Salmonella typhimurium [27], 132. The AUC(0-inf) in data set [12] worked out at 168 µg·h/mL; in data set [14] it was 21700 ng·h/mL. For the same compound, the half-life in [17] is 570 min. This compound registered a maximum concentration (Cmax) in [20] of 1700 ng/mL. The compound further showed a bioavailability in data set [21] of 96%.

These data come from ChEMBL document CHEMBL4038305, “Benzoxaborole Antimalarial Agents. Part 5. Lead Optimization of Novel Amide Pyrazinyloxy Benzoxaboroles and Identification of a Preclinical Candidate” (J Med Chem, 2017).
